According to ChEMBL document CHEMBL4616606, “New compounds for a good old class: Synthesis of two Β-lactam bearing cephalosporins and their evaluation with a multidisciplinary approach” (Bioorg Med Chem, 2020):

Key:
[1] = system: Escherichia coli; test: Antimicrobial activity against Escherichia coli JM107 by CLSI method; format: functional; conditions: for MIC50 / MIC: Escherichia coli, JM107; for MIC: read-out: MIC100
[2] = system: Staphylococcus aureus; test: Antimicrobial activity against Staphylococcus aureus by CLSI method; format: functional; conditions: for MIC50 / MIC: Staphylococcus aureus; for MIC: read-out: MIC100
[3] = system: Bacillus subtilis; test: Antimicrobial activity against Bacillus subtilis by CLSI method; format: functional; conditions: for MIC50 / MIC: Bacillus subtilis; for MIC: read-out: MIC100
[4] = system: Salmonella typhimurium; test: Antimicrobial activity against Salmonella enterica LT2 ATCC 700720 by CLSI method; format: functional, Salmonella enterica subsp. enterica serovar Typhimurium; conditions: for MIC50 / MIC: Salmonella enterica, LT2 ATCC 700720; for MIC: read-out: MIC100
[5] = system: MRC5; test: Cytotoxicity against human MRC5 cells assessed as reduction in cell viability at 0.5 to 25 ug/ml after 24 hrs by MTT assay; format: cell-based; conditions: mrc5, 24 h
Summary of the method: (§1)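 MTT colorimetric viability test; human embryonic lung MRC5 cells or human lung cancer Calu-1 cells exposed 24 h to compound over 0.5–50 µg/ml; DMSO vehicle up to 0.4% v/v. Two or three independent experiments, each in triplicate, reported as mean ± SD.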

[6] = system: MRC5; test: Cytotoxicity against human MRC5 cells assessed as reduction in cell viability at 25 ug/ml after 24 hrs by MTT assay; format: cell-based; conditions: mrc5, 24 h; summary of the method: as §1
[7] = system: Calu-1; test: Cytotoxicity against human Calu1 cells assessed as reduction in cell viability at 50 ug/ml after 24 hrs by MTT assay; format: cell-based; conditions: calu-1, 24 h; summary of the method: as §1

SMILES	MLD [1]	MIC50 [1]	MIC [1]	MLD [2]	MIC50 [2]	MIC [2]	MLD [3]	MIC50 [3]	MIC [3]	MLD [4]	MIC50 [4]	MIC [4]	Activity [5]	Activity [6]	Activity [7]
CO/N=C(\C(=O)N[C@@H]1C(=O)N2C(C(=O)O)=C(CSc3nc(=O)c(=O)[nH]n3C)CS[C@H]12)c1csc(N)n1.[Na+]	>1 µg/mL	< 0.25 mg/L	0.25 mg/L	>7 µg/mL	2 to 4 mg/L	5.5 mg/L	>=1 ug ml-1	< 0.25 mg/L	0.75 mg/L	>=2 ug ml-1	< 0.25 mg/L	0.25 mg/L			
CC(=O)OCC1=C(C(=O)[O-])N2C(=O)[C@@H](NC(=O)CCCCCCCC3C(=O)N(c4ccccc4)C3c3ccccc3)[C@H]2SC1.[Na+] (mixture of isomers)	>256 µg/mL	> 256 mg/L	> 256 mg/L	>=1 ug ml-1	< 0.25 mg/L	1 mg/L	>16 µg/mL	< 0.25 mg/L	0.75 mg/L	>256 µg/mL	> 256 mg/L	> 256 mg/L			
CC(=O)OCC1=C(C(=O)[O-])N2C(=O)[C@@H](NC(=O)CCC3C(=O)N(c4ccc(C)c(C)c4)C3c3ccccc3)[C@H]2SC1.[Na+] (mixture of isomers)	>256 µg/mL	> 256 mg/L	> 256 mg/L	>16 µg/mL	1 mg/L	4 to 6 mg/L	64 µg/mL	≤ 1 mg/L	2 mg/L	>256 µg/mL	> 256 mg/L	> 256 mg/L	Non-Toxic		
CC(=O)OCC1=C(C(=O)[O-])N2C(=O)[C@@H](NC(=O)CC3C(=O)N(c4ccc(C)c(C)c4)C3c3ccccc3)[C@H]2SC1.[Na+] (mixture of isomers)	>256 µg/mL	> 256 mg/L	> 256 mg/L	>16 µg/mL	> 1 mg/L	4 to 8 mg/L	>=3.5 ug ml-1	< 0.25 mg/L	3.5 mg/L	>256 µg/mL	> 256 mg/L	> 256 mg/L		20%	
CC(=O)OCC1=C(C(=O)[O-])N2C(=O)[C@@H](NC(=O)CC3C(=O)N(c4ccccc4)C3c3ccccc3)[C@H]2SC1.[Na+] (mixture of isomers)	>256 µg/mL	> 256 mg/L	> 256 mg/L	>3 µg/mL	0.75 mg/L	2.5 mg/L	>2.5 µg/mL	< 0.25 mg/L	2.5 mg/L	>256 µg/mL	> 256 mg/L	> 256 mg/L			
COc1ccc(N2C(=O)C(CCCCCCCC(=O)N[C@@H]3C(=O)N4C(C(=O)[O-])=C(COC(C)=O)CS[C@H]34)C2c2ccccc2)cc1.[Na+] (mixture of isomers)	>256 µg/mL	> 256 mg/L	> 256 mg/L	0.25 µg/mL	> 0.12 mg/L	< 0.25 mg/L	>=2 - 4 ug ml-1	< 0.12 mg/L	0.25 mg/L	>256 µg/mL	> 256 mg/L	> 256 mg/L		20%	
COc1ccc(N2C(=O)C(CC(=O)N[C@@H]3C(=O)N4C(C(=O)[O-])=C(COC(C)=O)CS[C@H]34)C2c2ccc(Cl)cc2)cc1.[Na+] (mixture of isomers)	>256 µg/mL	> 256 mg/L	> 256 mg/L	>32 µg/mL	4 to 8 mg/L	32 mg/L	>256 µg/mL	< 4 mg/L	32 mg/L	>256 µg/mL	> 256 mg/L	> 256 mg/L	Non-Toxic		
COc1ccc(N2C(=O)C(CC(=O)N[C@@H]3C(=O)N4C(C(=O)[O-])=C(COC(C)=O)CS[C@H]34)C2c2ccccc2)cc1.[Na+] (mixture of isomers)	>256 µg/mL	> 256 mg/L	> 256 mg/L	>1.5 µg/mL	< 0.25 mg/L	1.5 mg/L	>=128 ug ml-1	< 0.25 mg/L	0.75 mg/L	>256 µg/mL	> 256 mg/L	> 256 mg/L	Non-Toxic		
CC(=O)OCC1=C(C(=O)[O-])N2C(=O)[C@@H](NC(=O)CCCCCC3C(=O)N(c4ccccc4)C3c3ccccc3)[C@H]2SC1.[Na+] (mixture of isomers)	>256 µg/mL	> 256 mg/L	> 256 mg/L	>4 µg/mL	1.5 to 2 mg/L	3.5 to 4 mg/L	>32 µg/mL	< 0.25 mg/L	0.5 mg/L	>256 µg/mL	> 256 mg/L	> 256 mg/L	Non-Toxic		Toxic
CC(=O)OCC1=C(C(=O)[O-])N2C(=O)[C@@H](NC(=O)CCC3C(=O)N(c4ccccc4)C3c3ccccc3)[C@H]2SC1.[Na+] (mixture of isomers)	>256 µg/mL	> 256 mg/L	> 256 mg/L	>=3 ug ml-1	0.25 to 0.5 mg/L	2.5 mg/L	>32 µg/mL	< 0.25 mg/L	1 mg/L	>256 µg/mL	> 256 mg/L	> 256 mg/L	Non-Toxic		Toxic
COc1ccc(N2C(=O)C(CC(=O)N[C@@H]3C(=O)N4C(C(=O)[O-])=C(COC(C)=O)CS[C@H]34)C2c2ccc([N+](=O)[O-])cc2)cc1.[Na+] (mixture of isomers)	>256 µg/mL	> 256 mg/L	> 256 mg/L	>32 µg/mL	4 to 8 mg/L	32 mg/L	>256 µg/mL	8 mg/L	32 mg/L	>256 µg/mL	> 256 mg/L	> 256 mg/L	Non-Toxic		
COc1ccc(N2C(=O)C(CCCCCC(=O)N[C@@H]3C(=O)N4C(C(=O)[O-])=C(COC(C)=O)CS[C@H]34)C2c2ccccc2)cc1.[Na+] (mixture of isomers)	>256 µg/mL	> 256 mg/L	> 256 mg/L	>=1.75 - 2 ug ml-1	0.75 mg/L	1.75 mg/L	>=0.75 ug ml-1	< 0.12 mg/L	0.25 to 0.35 mg/L	>256 µg/mL	> 256 mg/L	> 256 mg/L	Non-Toxic		
